Source: publication PMC6071421 (Journal of investigative medicine : the official …, 2017)

Biological target: T1, FFA2 (GPR43; Ffar2) (Mus musculus, UniProt Q8VCK6)
T1 sequence (Q8VCK6 1-330): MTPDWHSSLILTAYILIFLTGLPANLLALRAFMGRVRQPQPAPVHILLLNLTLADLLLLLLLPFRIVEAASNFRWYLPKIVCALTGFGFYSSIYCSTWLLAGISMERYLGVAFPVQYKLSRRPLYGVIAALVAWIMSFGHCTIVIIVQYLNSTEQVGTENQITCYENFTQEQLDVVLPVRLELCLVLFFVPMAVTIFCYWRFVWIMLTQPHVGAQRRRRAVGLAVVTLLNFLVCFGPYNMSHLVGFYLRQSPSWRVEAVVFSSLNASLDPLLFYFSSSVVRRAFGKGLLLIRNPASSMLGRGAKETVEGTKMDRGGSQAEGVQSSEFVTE
Test: Ca2+ mobilization, Fluo-8, fluorometric imaging plate reader, beta TC3 cells
Format: cell-based
Conditions: agonist; endogenous receptor in beta TC3 cells; N = 13
In short: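 Mouse βTC3 β cells (express Ffar2 but not Ffar3) loaded with 5 μM Fluo-8 for 60 min at 37°C. Test compounds were added as serial dilutions, each concentration in quadruplicate, and fluorescence was read on a FLIPR. Response was delta F/f: (post-stimulation max − pre-stimulation min)/pre-stimulation min. pEC50 and Emax came from non-linear regression. Experiments were repeated in triplicate.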

`CC(=O)O` [Acetate] was tested, and the pEC50 was 2.32±0.21 -log M.
